The list is not random: actives were taken first. Their share in the collection is about 1.7%.
Beta2AR agonist: beta2AR agonists driving receptor internalization, primary screen, cell-based, FAP fluorogen, flow cytometry | Beta-2 adrenergic receptor (Homo sapiens), P07550 | Am2.2-beta2AR cells | response, % (no concentration beside the values) | 340,000 tested, 0.43% active | AID 504454, 2011;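 active = response above a set limit, near 3 SD of response in nonfluorescent compounds, cut at about 42% in these data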
PfGluPho inh: PfG6PD enzyme inhibitors, primary screen, biochemical, fluorescence intensity, uHTS; glucose-6-phosphate dehydrogenase-6-phosphogluconolactonase (Plasmodium falciparum 3D7); 350,000 tested, 0.78% active; PfGluPho enzyme, NADPH resazurin-diaphorase fluorescence; inhibition, % at 20 µM;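 active = inhibition reaching at least a set limit at 20 µM in the primary screen, cut at about 59% in these data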
APJ antag: antagonists of human apelin receptor APJ, primary screen, CHO-K1 cells, beta-arrestin complementation, luminescence; inhibition, % at 20 µM; 330,000 tested, 0.32% active;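 active = inhibition above about 40% at 20 µM, limit read from the data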;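 note: cells challenged with 10 nM apelin-13 agonist together with compound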
APJ agonist: agonists of human apelin receptor APJ, primary screen, CHO-K1 cells, PathHunter beta-arrestin, luminescence | 330,000 tested, 0.11% active | 0% DMSO wells, 100% apelin | activation, % at 20 µM | AID 2520, 2010;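 active = activation more than six SD over the plate average, tested at 20 µM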
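Test system: CHO-K1 APJ beta-arrestin complementation cell line. Amount: cell density 1000 per well. Controls: DMSO negative, 10 nM Apelin-13 positive. Signal: luminescent beta-gal fragment complementation, chemiluminescent substrate. Read-out basis: agonist-driven arrestin binding to APJ. Timing: compound stimulation 90 min at 25 °C, detection 60 min.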
CXCR6 inh: CXCR6 receptor inhibitors, primary screen, cell-based, beta-arrestin, luminescence, CHO-K1 PathHunter, 1536-well | inhibition, % at 20 µM | 360,000 tested, 0.36% active; in the data active = inhibition above about 34%, passing the limit was not always enough;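 note: antagonist mode with CXCL16 agonist at 10 nM final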
Target sequence (O00574 whole entry, looked up): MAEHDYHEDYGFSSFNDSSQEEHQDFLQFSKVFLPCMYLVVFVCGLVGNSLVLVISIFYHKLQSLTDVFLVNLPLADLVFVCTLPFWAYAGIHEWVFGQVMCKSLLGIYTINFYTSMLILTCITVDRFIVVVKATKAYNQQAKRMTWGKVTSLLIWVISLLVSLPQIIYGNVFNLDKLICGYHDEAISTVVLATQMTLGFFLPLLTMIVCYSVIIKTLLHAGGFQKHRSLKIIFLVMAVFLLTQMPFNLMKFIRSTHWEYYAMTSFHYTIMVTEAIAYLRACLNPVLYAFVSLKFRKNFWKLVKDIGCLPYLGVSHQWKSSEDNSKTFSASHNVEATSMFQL
CCR6 antagonist: CCR6 receptor antagonists, primary screen, cell-based, CHO-K1, luminescence, beta-arrestin, uHTS | C-C chemokine receptor type 6 (Homo sapiens), P51684 | CHO-K1 CCR6 PathHunter beta-arrestin, CCL20-stimulated | inhibition, % at 20 µM | 340,000 tested, 0.49% active;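 active = compounds whose inhibition of the agonist-driven luminescence signal at 20 µM reaches about 50%, limit read from the data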;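 note: cells stimulated with CCL20 at 14 nM final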
Target sequence (P51684 whole entry, looked up): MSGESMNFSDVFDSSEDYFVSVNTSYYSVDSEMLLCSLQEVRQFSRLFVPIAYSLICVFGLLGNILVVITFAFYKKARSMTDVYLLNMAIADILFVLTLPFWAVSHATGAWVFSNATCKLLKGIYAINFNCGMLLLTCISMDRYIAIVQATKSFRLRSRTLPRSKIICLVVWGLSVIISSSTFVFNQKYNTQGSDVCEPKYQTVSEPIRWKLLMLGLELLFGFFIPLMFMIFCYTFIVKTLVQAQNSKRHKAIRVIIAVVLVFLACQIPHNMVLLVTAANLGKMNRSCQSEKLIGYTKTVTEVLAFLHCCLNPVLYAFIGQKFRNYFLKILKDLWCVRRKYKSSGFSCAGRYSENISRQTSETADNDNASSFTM
PfG6PD confirm: PfG6PD inhibitors, hit retest, confirmation, biochemical, fluorescence intensity, single concentration; shares compounds with PfGluPho inh; recombinant PfGluPho, NADPH-diaphorase-resazurin fluorescence; inhibition, % at 20 µM; 2,400 tested, 34% active;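 active = inhibition of at least 50% at 20 µM in any single replicate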
Diaph ctr 10uM: diaphorase inhibitors and chemical oxidizers, confirmation, counter-screen for P. falciparum G6PD inhibitor project, biochemical, fluorescence intensity, 10 µM NADPH; 820 tested, 39% active; inhibition, % at 20 µM; shares compounds with PfGluPho inh; AID 504862, 2011; diaphorase-coupled resazurin reduction, NADPH 10 uM;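 active = average inhibition reaching 50% or more with the compound at 20 µM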;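 note: resorufin red fluorescence formed as diaphorase reduces resazurin using NADPH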
Diaphorase 30uM: diaphorase inhibitors and chemical oxidizers, confirmation, counter-screen for P. falciparum G6PD inhibitor project, biochemical, fluorescence intensity, 30 µM NADPH | shares compounds with PfGluPho inh | Diaphorase/resazurin coupled assay, resorufin fluorescence | inhibition, % at 20 µM | 820 tested, 29% active | AID 504863, 2011;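 active = inhibition averaging 50% or more, tested at 20 µM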
CXCR6 confirm: CXCR6 receptor antagonists, confirmation, cell-based, single concentration, beta-arrestin, luminescence | shares compounds with CXCR6 inh | inhibition, % at 20 µM | 700 tested, 65% active | CHO-K1 CXCR6 PathHunter beta-arrestin | AID 602409, 2012;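 active = mean inhibition over four retests above 40%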;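 note: receptor stimulated with 10 nM CXCL16 agonist; beta-galactosidase fragment complementation upon beta-arrestin recruitment to receptor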
Of the large screens only hits and unclear results are named; the others gave an inactive call (follow-up assays come after a bar, where shown).

CC1(C(=O)Nc2ccc3nc[nH]c3c2)CCN1C(=O)C1(c2ccccc2)CCCC1 (stereo unspecified)	none (no result: Beta2AR agonist, PfGluPho inh, APJ antag, APJ agonist, CCR6 antagonist)
Cc1ccc(NC(=O)c2cc(N3C(=O)C=CC3=O)ccc2N2CCOCC2)cc1Cl	Beta2AR agonist 76, PfGluPho inh 74, CXCR6 inh 60, CCR6 antagonist 97 (no result: APJ antag, APJ agonist) | PfG6PD confirm 102 | Diaph ctr 10uM inactive | Diaphorase 30uM inactive | CXCR6 confirm inactive
[O-][n+]1c2ccccc2cc2ccccc21	none
C=CCN1C(=NC(=O)COc2ccc(Cl)cc2)SC2CS(=O)(=O)CC21 (stereo unspecified)	none
O=C(C=Cc1ccccc1O)c1ccccc1O	none (no result: APJ antag, APJ agonist)
COc1ccccc1NS(=O)(=O)c1ccc(N2CCOCC2)c(N)c1	none
N#Cc1c(C#N)c(SSc2c(C#N)c(C#N)c(N)n2-c2ccccc2)n(-c2ccccc2)c1N	PfGluPho inh 111, CXCR6 inh 101, CCR6 antagonist 109 (no result: APJ antag, APJ agonist) | PfG6PD confirm 61 | Diaph ctr 10uM inactive | Diaphorase 30uM inactive | CXCR6 confirm 85
C[C@@H]1CC=C[C@@H]2[C@H]1C(=O)N(Cc1ccccc1)[C@H]2c1ccccc1Br	CXCR6 inh 35 (no result: APJ antag, APJ agonist) | CXCR6 confirm inactive
Cc1cccc(COC[C@H](Cc2ccccc2)N2CCN(C(=O)c3cc(Cl)cc(Cl)c3)CCC2=O)c1	none (no result: Beta2AR agonist, PfGluPho inh, APJ antag, APJ agonist, CCR6 antagonist)
COc1ccc(NC(=S)NNc2ccc([N+](=O)[O-])cc2S(=O)(=O)Nc2ccc(C)cc2C)cc1	CXCR6 inh 49, CCR6 antagonist 77 | CXCR6 confirm 56
O=c1c2ccccc2sn1-c1ccccc1	PfGluPho inh 112, CXCR6 inh 86, CCR6 antagonist 76 | PfG6PD confirm 114 | Diaph ctr 10uM inactive | Diaphorase 30uM inactive | CXCR6 confirm inactive
CC(C)(C)c1ccc(S(=O)(=O)NC(=O)C2(C)CCN2C(=O)Cc2cccc3ccccc23)cc1 (stereo unspecified)	none (no result: Beta2AR agonist, PfGluPho inh, APJ antag, APJ agonist, CCR6 antagonist)
O=[N+]([O-])c1ccc2nc(-c3ccncc3)[nH]c2c1	none
Cc1cccc(Cc2cnc(N3C(=N)SC(C)C3=O)s2)c1 (stereo unspecified)	CXCR6 inh 53 (no result: CCR6 antagonist) | CXCR6 confirm 73
O=[N+]([O-])c1cc2no[n+]([O-])c2cc1N1CCCCC1	PfGluPho inh 129, CXCR6 inh 100, CCR6 antagonist 106 (no result: APJ antag, APJ agonist) | PfG6PD confirm 111 | Diaph ctr 10uM 80 | Diaphorase 30uM 58 | CXCR6 confirm 93
COc1ccc(C[C@@H]2OC3(C=CC(=O)C=C3)O[C@H]2Cc2ccc(OC)cc2)cc1	Beta2AR agonist 52, PfGluPho inh 62, CXCR6 inh 83, CCR6 antagonist 107 (no result: APJ antag, APJ agonist) | PfG6PD confirm inactive | CXCR6 confirm 84
Cc1ccc(Cc2cnc(N3C(=N)SC(C)C3=O)s2)cc1 (stereo unspecified)	CXCR6 inh 53 (no result: CCR6 antagonist) | CXCR6 confirm 70
Cc1cccc(C)c1N=C1C(=O)Nc2ccccc21	none
NC(=O)c1ccc(-n2nnnc2SCC(=O)Nc2ccc(F)cc2)cc1	none
O=C1C=C(c2ccc3c(c2)OCO3)C[C@@H](c2ccc(Cl)cc2)C1	none
O=C(Nc1ncccc1O)c1ccc2c(c1)OCCO2	none
COCC1CCCCN1C(=O)c1ccc2oc(CCc3ccccc3)nc2c1 (stereo unspecified)	CXCR6 inh 37 | CXCR6 confirm inactive
O=C(O)CC1(CC(=O)NCc2ccc(C(F)(F)F)cc2)CCCCC1	none
COC(=O)c1cc(CSc2nc3ccc(C)cc3[nH]2)oc1C	PfGluPho inh 61, CXCR6 inh 43 | PfG6PD confirm inactive | CXCR6 confirm 41
COc1ccc(CSc2nnnn2-c2ccccc2)cc1	none
CCCCc1ccc(NC(=S)NCc2cccc(OC)c2)cc1	none
COc1cc(N2C(=O)C=CC2=O)ccc1N1C(=O)C=CC1=O	PfGluPho inh 121, CXCR6 inh 106, CCR6 antagonist 107 (no result: APJ antag, APJ agonist) | PfG6PD confirm 105 | Diaph ctr 10uM inactive | Diaphorase 30uM inactive | CXCR6 confirm 47
COc1ccc(NC(=S)N(CCc2c(C)[nH]c3ccccc23)Cc2cccnc2)cc1	CXCR6 inh 37 | CXCR6 confirm inactive
C=C1C(=O)c2sccc2C(c2ccc(OC)c(OC)c2)C1COC(C)=O (stereo unspecified)	Beta2AR agonist 102, CXCR6 inh 94, CCR6 antagonist 92 (no result: APJ antag, APJ agonist) | CXCR6 confirm 97
CN1c2ccc([N+](=O)[O-])cc2N(C)C1(C)c1ccccc1 (stereo unspecified)	CXCR6 inh 43, CCR6 antagonist 54 | CXCR6 confirm inactive
Cc1[nH]n(-c2ccccc2)c(=S)c1C=NCCCN=Cc1c(C)[nH]n(-c2ccccc2)c1=S	PfGluPho inh 62, CXCR6 inh 54, CCR6 antagonist 74 | PfG6PD confirm inactive | CXCR6 confirm 74
Cc1ccccc1C(=O)NC(=S)Nc1ccc(S(=O)(=O)N2CCOCC2)cc1	none
O=c1ccsc2ccccc12	none (no result: Beta2AR agonist, APJ antag, APJ agonist)
COc1ccc(N2C(=O)CC(Sc3nnc(-c4ccccc4)o3)C2=O)cc1 (stereo unspecified)	none (no result: CCR6 antagonist)
Cc1ccc(NS(=O)(=O)c2cc([N+](=O)[O-])ccc2NNC(=S)Nc2cc(C)ccc2C)c(C)c1	APJ antag 53, CXCR6 inh 63, CCR6 antagonist 86 | CXCR6 confirm 64
COc1ccc(C)cc1S(=O)(=O)N(C)CC(=O)N1CCCC1	none
